Reference: ChEMBL document CHEMBL2069246, “Oxadiazoles in medicinal chemistry” (J Med Chem, 2012)
Converted amounts (≈) assume the structure as drawn.

Legend:
[1] = Lipophilicity, log D of the compound at pH 7.4; type: physicochemical; details: buffer
[2] = target: Voltage-gated inwardly rectifying potassium channel KCNH2 (Homo sapiens, UniProt Q12809); assay: Inhibition of human ERG channel expressed in CHO cells by patch clamp assay
[3] = Dissociation constant, pKa of the compound; type: physicochemical
[4] = Aqueous solubility of the compound in HBSS buffer at pH 7.4; type: physicochemical
[5] = Intrinsic clearance in human liver microsomes at 1 mg/ml; type: ADME, Microsome; details: read-out: CLH
Method in brief: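 Compound incubated 45 min at 37 °C with human liver microsomes at 1 mg/mL. CLint is taken from the rate of parent disappearance.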

Cytochrome P450 3A4 [6] = target: T1, Cytochrome P450 3A4 (Homo sapiens, UniProt P08684); assay: Inhibition of human recombinant CYP3A4 coexpressed in Escherichia coli; type: ADME
T1 sequence (P08684 whole entry, canonical isoform): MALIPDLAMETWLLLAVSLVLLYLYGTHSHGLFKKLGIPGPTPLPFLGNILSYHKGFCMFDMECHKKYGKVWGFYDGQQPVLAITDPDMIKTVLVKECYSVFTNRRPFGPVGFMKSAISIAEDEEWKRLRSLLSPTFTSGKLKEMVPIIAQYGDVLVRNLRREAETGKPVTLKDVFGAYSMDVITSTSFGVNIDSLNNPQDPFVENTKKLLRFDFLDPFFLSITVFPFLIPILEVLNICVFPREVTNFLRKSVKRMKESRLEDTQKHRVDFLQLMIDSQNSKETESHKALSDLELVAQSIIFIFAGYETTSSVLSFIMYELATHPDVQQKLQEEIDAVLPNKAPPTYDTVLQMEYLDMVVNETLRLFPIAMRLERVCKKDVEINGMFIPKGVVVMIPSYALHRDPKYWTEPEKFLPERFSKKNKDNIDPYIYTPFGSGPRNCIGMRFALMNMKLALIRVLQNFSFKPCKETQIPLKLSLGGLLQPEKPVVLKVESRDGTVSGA
Method in brief: (§1)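 Human recombinant cytochrome P450s at 37 °C. Read-out is inhibition of metabolic degradation of each isoform's substrate. Percent inhibition is measured at five test concentrations and converted to IC50.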

Cytochrome P450 2D6 [7] = target: T2, Cytochrome P450 2D6 (Homo sapiens, UniProt P10635); assay: Inhibition of human recombinant CYP2D6 coexpressed in Escherichia coli; type: ADME; method in brief: as §1
T2 sequence (P10635 whole entry): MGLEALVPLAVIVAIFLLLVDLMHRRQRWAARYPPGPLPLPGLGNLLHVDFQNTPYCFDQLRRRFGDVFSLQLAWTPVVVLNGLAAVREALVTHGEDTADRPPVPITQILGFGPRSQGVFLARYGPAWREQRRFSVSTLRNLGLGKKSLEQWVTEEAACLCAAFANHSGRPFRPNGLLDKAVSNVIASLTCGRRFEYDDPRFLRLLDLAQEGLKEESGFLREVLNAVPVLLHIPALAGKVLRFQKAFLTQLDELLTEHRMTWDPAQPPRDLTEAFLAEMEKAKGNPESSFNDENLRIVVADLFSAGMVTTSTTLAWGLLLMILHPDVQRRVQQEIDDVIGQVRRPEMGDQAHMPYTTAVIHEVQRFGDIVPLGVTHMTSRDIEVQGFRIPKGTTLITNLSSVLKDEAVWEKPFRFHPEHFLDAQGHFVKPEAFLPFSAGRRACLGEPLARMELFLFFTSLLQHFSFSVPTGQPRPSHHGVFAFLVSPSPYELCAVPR

Cytochrome P450 2C8 [8] = target: T3, Cytochrome P450 2C8 (Homo sapiens, UniProt P10632); assay: Inhibition of human recombinant CYP2C8 coexpressed in Escherichia coli; type: ADME; method in brief: as §1
T3 sequence (P10632 whole entry): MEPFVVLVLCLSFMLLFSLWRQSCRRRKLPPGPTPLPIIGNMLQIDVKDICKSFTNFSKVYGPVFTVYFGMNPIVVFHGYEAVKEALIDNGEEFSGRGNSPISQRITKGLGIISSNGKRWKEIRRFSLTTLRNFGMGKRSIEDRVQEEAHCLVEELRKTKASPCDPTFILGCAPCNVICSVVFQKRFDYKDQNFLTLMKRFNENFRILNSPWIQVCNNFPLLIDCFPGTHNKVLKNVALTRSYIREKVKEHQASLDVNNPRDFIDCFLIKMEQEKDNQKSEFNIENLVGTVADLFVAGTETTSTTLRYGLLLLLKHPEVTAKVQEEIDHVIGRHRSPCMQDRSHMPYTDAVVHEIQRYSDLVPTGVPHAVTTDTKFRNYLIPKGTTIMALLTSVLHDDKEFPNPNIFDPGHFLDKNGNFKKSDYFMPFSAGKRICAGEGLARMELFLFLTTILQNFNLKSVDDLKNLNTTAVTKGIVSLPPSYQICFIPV

Cytochrome P450 2C9 [9] = target: T4, Cytochrome P450 2C9 (Homo sapiens, UniProt P11712); assay: Inhibition of human recombinant CYP2C9 coexpressed in Escherichia coli; type: ADME; method in brief: as §1
T4 sequence (P11712 whole entry): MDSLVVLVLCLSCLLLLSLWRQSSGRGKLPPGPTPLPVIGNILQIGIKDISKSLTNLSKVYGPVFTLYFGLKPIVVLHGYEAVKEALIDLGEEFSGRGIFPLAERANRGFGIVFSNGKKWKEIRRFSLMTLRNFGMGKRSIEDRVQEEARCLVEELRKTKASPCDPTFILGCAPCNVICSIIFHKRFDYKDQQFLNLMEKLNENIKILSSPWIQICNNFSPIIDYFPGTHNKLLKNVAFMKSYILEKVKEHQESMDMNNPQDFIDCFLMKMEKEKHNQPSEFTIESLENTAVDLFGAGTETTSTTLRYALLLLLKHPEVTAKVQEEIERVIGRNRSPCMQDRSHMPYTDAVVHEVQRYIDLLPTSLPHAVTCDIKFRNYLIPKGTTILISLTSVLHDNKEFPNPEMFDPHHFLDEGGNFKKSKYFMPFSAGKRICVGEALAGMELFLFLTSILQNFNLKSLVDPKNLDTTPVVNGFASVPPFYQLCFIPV

Cytochrome P450 2C19 [10] = target: T5, Cytochrome P450 2C19 (Homo sapiens, UniProt P33261); assay: Inhibition of human recombinant CYP2C19 coexpressed in Escherichia coli; type: ADME; method in brief: as §1
T5 sequence (P33261 whole entry): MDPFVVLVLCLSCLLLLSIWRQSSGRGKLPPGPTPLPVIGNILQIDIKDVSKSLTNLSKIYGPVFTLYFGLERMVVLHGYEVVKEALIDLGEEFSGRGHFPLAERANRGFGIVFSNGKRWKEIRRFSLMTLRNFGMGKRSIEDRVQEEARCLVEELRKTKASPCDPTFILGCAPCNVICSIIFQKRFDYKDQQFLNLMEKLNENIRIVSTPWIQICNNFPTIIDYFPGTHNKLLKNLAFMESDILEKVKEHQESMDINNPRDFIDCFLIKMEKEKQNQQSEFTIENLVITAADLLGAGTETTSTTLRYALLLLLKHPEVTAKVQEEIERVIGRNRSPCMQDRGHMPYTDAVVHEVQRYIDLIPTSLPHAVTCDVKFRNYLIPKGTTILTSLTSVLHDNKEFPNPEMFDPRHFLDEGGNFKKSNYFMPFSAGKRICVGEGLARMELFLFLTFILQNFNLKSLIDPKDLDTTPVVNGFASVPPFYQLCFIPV

Cytochrome P450 1A2 [11] = target: T6, Cytochrome P450 1A2 (Homo sapiens, UniProt P05177); assay: Inhibition of human recombinant CYP1A2 coexpressed in Escherichia coli using phenacetin as probe; type: ADME; method in brief: as §1
T6 sequence (P05177 whole entry): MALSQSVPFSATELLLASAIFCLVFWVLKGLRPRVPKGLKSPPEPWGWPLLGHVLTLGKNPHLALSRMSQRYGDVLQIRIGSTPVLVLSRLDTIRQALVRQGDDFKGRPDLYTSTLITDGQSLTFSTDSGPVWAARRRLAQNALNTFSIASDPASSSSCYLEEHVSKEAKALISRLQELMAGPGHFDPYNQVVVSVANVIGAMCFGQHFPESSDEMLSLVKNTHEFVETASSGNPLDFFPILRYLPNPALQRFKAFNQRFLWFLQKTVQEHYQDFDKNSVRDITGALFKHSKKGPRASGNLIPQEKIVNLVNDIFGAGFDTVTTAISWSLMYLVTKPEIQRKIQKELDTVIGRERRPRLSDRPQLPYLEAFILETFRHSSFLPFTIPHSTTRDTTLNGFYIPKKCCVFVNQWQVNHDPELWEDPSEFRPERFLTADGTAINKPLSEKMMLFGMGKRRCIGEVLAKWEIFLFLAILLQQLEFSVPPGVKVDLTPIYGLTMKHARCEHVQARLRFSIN

Cytochrome P450 3A4 [12] = target: T1, Cytochrome P450 3A4; assay: Activity of human recombinant CYP3A4 assessed as enzyme contribution towards compound metabolism at 37 degC; type: ADME; design: concentration or dose not given beside the values
Method in brief: (§2)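 CYP reaction phenotyping with human recombinant P450 isoforms at 37 °C. Each isoform's share of compound metabolism is given as percent contribution relative to the other isoforms in the test.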

Cytochrome P450 2D6 [13] = target: T2, Cytochrome P450 2D6; assay: Activity of human recombinant CYP2D6 assessed as enzyme contribution towards compound metabolism at 37 degC; type: ADME; method in brief: as §2
Cytochrome P450 1A2 [14] = target: T6, Cytochrome P450 1A2; assay: Activity of human recombinant CYP1A2 assessed as enzyme contribution towards compound metabolism at 37 degC; type: ADME; method in brief: as §2
Cytochrome P450 2C9 [15] = target: T4, Cytochrome P450 2C9; assay: Activity of human recombinant CYP2C9 assessed as enzyme contribution towards compound metabolism at 37 degC; type: ADME; method in brief: as §2
Cytochrome P450 2C19 [16] = target: T5, Cytochrome P450 2C19; assay: Activity of human recombinant CYP2C19 assessed as enzyme contribution towards compound metabolism at 37 degC; type: ADME; method in brief: as §2
Cytochrome P450 2C8 [17] = target: T3, Cytochrome P450 2C8; assay: Activity of human recombinant CYP2C8 assessed as enzyme contribution towards compound metabolism at 37 degC; type: ADME; method in brief: as §2
CYP3A4 = CYP3A4 (Homo sapiens, UniProt P08684); assay: Time dependent inhibition of human recombinant CYP3A4 coexpressed in Escherichia coli at 50 uM using midazolam as probe; type: ADME
Sequence of CYP3A4 (P08684 whole entry): as the sequence (P08684 whole entry, canonical isoform) above
Method in brief: (§3)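 Time-dependent inhibition of human recombinant P450s. Compound is preincubated 30 min at 37 °C with and without NADPH, then percent inhibition is read. Run at 10 and 50 μM, with the 50 μM value reported.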

CYP2D6 = CYP2D6 (Homo sapiens, UniProt P10635); assay: Time dependent inhibition of human recombinant CYP2D6 coexpressed in Escherichia coli at 50 uM using bufuralol as probe; type: ADME; method in brief: as §3
Sequence of CYP2D6 (P10635 whole entry): as the sequence (P10635 whole entry) above

CYP2C8 = target: T7, CYP2C8 (Homo sapiens, UniProt P10632); assay: Time dependent inhibition of human recombinant CYP2C8 coexpressed in Escherichia coli at 50 uM using amodiaquine as probe; type: ADME; method in brief: as §3
T7 sequence (P10632 whole entry): T3 sequence (P10632 whole entry)

CYP2C9 = CYP2C9 (Homo sapiens, UniProt P11712); assay: Time dependent inhibition of human recombinant CYP2C9 coexpressed in Escherichia coli at 50 uM using diclofenac as probe; type: ADME; method in brief: as §3
Sequence of CYP2C9 (P11712 whole entry): as the sequence (P11712 whole entry) above

CYP2C19 = CYP2C19 (Homo sapiens, UniProt P33261); assay: Time dependent inhibition of human recombinant CYP2C19 coexpressed in Escherichia coli at 50 uM using mephenytoin as probe; type: ADME; method in brief: as §3
Sequence of CYP2C19 (P33261 whole entry): as the sequence (P33261 whole entry) above

CYP1A2 = target: T8, CYP1A2 (Homo sapiens, UniProt P05177); assay: Time dependent inhibition of human recombinant CYP1A2 coexpressed in Escherichia coli at 50 uM using phenacetin as probe; type: ADME; method in brief: as §3
T8 sequence (P05177 whole entry): T6 sequence (P05177 whole entry)

Sequence of Voltage-gated inwardly rectifying potassium channel KCNH2 (Q12809 whole entry): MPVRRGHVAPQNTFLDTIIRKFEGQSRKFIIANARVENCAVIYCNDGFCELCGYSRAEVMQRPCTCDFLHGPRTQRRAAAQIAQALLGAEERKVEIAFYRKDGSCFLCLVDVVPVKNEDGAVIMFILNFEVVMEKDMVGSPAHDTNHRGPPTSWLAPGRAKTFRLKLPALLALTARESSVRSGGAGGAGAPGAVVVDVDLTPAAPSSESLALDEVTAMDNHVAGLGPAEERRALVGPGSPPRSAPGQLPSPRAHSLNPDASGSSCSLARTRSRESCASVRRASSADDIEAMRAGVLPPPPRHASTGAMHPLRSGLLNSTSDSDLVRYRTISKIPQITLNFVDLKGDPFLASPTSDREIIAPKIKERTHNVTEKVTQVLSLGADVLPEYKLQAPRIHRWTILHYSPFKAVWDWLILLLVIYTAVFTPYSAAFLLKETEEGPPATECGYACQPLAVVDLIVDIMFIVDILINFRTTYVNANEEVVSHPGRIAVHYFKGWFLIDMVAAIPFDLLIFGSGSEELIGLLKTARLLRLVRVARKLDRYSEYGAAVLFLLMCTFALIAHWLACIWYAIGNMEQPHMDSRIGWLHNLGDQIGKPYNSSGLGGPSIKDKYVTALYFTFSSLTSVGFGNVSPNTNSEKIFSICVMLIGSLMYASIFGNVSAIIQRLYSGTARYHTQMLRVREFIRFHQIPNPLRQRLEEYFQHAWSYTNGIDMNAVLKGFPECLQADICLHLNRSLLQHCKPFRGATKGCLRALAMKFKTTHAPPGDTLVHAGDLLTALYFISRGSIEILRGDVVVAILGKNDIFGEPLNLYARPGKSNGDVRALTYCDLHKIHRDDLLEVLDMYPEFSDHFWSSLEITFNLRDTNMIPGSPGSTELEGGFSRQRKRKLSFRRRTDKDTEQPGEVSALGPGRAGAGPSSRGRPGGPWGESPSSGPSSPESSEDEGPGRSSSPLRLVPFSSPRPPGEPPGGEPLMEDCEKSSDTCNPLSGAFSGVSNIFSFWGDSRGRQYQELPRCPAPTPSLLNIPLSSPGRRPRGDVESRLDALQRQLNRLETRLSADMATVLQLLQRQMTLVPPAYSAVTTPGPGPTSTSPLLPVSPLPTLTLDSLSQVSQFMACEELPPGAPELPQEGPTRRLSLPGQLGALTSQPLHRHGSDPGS

c1ccc(-c2noc(CN3CCN(Cc4nc5ccccc5s4)CC3)n2)cc1
logD [1]: 5.3 | IC50 [2]: 13 µM | pKa [3]: 4.4

c1ccc(-c2nnc(CN3CCN(Cc4nc5ccccc5s4)CC3)o2)cc1
logD [1]: 3.9 | IC50 [2]: 30 µM | pKa [3]: 4.4

c1ccc(-c2noc(-c3ccccc3)n2)cc1
logD [1]: 5.9 | solubility [4]: 7 µM (≈ 1.56 µg/mL)

C[C@@H](Oc1nnc(-c2ccncc2)n1C)c1nnc(-c2cccc(Cl)c2)o1
logD [1]: 2.3 | IC50 [2]: 21.5 µM | pKa [3]: 3.7

CCOC(=O)N1CCN(Cc2noc(-c3cc(Cl)ccc3F)n2)CC1
logD [1]: 4.3 | IC50 [2]: 31 µM | pKa [3]: 4

CCCc1cc(O)nc(SCc2nc(-c3ccccc3)no2)n1
logD [1]: 3.1 | solubility [4]: 5 µM (≈ 1.64 µg/mL)

CN(Cc1nc2ccccc2c(=O)[nH]1)Cc1nnc(-c2ccccc2)o1
logD [1]: 2 | IC50 [2]: > 33 µM | pKa [3]: 2.3

c1cncc(-c2ccc(-c3noc(C4CN5CCC4CC5)n3)o2)c1 (stereo unspecified)
logD [1]: 0.7 | IC50 [2]: 6.4 µM | pKa [3]: 8.8

c1ccc(CN2CCN(Cc3nnc(-c4ccccc4)o3)CC2)cc1
logD [1]: 3.6 | microsomal CLint [5]: 4 µL/min/mg | IC50 (Cytochrome P450 3A4 [6]): > 20 µM | IC50 (Cytochrome P450 2D6 [7]): > 20 µM | IC50 (Cytochrome P450 2C8 [8]): > 20 µM | IC50 (Cytochrome P450 2C9 [9]): > 20 µM | IC50 (Cytochrome P450 2C19 [10]): > 20 µM | IC50 (Cytochrome P450 1A2 [11]): > 20 µM | Activity (Cytochrome P450 3A4 [12]): 92% | Activity (Cytochrome P450 2D6 [13]): 1.7% | Activity (Cytochrome P450 1A2 [14]): 0% | CYP isoform contribution to compound metabolism (Cytochrome P450 2C9 [15]): 1.2% | Activity (Cytochrome P450 2C19 [16]): 3.2% | Activity (Cytochrome P450 2C8 [17]): 1.5% | IC50 [2]: 27.3 µM | pKa [3]: 6.7

c1ccc(-c2nnc(-c3ccccc3)o2)cc1
logD [1]: 4 | solubility [4]: 26 µM (≈ 5.78 µg/mL)

CCCc1cc(=O)[nH]c(SCc2nnc(-c3ccccc3)o2)n1
logD [1]: 2.2 | solubility [4]: 81 µM (≈ 26.6 µg/mL)

c1cc(-c2noc(C3CCCCC3)n2)ccn1
microsomal CLint [5]: 83 µL/min/mg | IC50 (Cytochrome P450 3A4 [6]): 10.2 µM | IC50 (Cytochrome P450 2D6 [7]): 10 µM | IC50 (Cytochrome P450 2C8 [8]): > 20 µM | IC50 (Cytochrome P450 2C9 [9]): 17.6 µM | IC50 (Cytochrome P450 2C19 [10]): 1.2 µM | IC50 (Cytochrome P450 1A2 [11]): 2.4 µM | inhibition at 50 µM (CYP3A4): < 7% | inhibition at 50 µM (CYP2D6): < 9% | inhibition at 50 µM (CYP2C8): < 13% | inhibition at 50 µM (CYP2C9): < 19% | inhibition at 50 µM (CYP2C19): < 12% | inhibition at 50 µM (CYP1A2): < 7% | Activity (Cytochrome P450 3A4 [12]): 17.7% | Activity (Cytochrome P450 2D6 [13]): 8.6% | Activity (Cytochrome P450 1A2 [14]): 29.5% | CYP isoform contribution to compound metabolism (Cytochrome P450 2C9 [15]): 4.7% | Activity (Cytochrome P450 2C19 [16]): 38% | Activity (Cytochrome P450 2C8 [17]): 1.5%

O=C(NC1CCCCC1)c1nc(CS(=O)(=O)c2ccccc2)no1
microsomal CLint [5]: 50 µL/min/mg | IC50 (Cytochrome P450 3A4 [6]): > 20 µM | IC50 (Cytochrome P450 2D6 [7]): > 20 µM | IC50 (Cytochrome P450 2C8 [8]): > 20 µM | IC50 (Cytochrome P450 2C9 [9]): > 20 µM | IC50 (Cytochrome P450 2C19 [10]): > 20 µM | IC50 (Cytochrome P450 1A2 [11]): > 20 µM | inhibition at 50 µM (CYP3A4): < 7% | inhibition at 50 µM (CYP2D6): < 9% | inhibition at 50 µM (CYP2C8): < 13% | inhibition at 50 µM (CYP2C9): < 19% | inhibition at 50 µM (CYP2C19): < 19% | inhibition at 50 µM (CYP1A2): < 7% | Activity (Cytochrome P450 3A4 [12]): 91.5% | Activity (Cytochrome P450 2D6 [13]): 0.1% | Activity (Cytochrome P450 1A2 [14]): 0.2% | CYP isoform contribution to compound metabolism (Cytochrome P450 2C9 [15]): 0.3% | Activity (Cytochrome P450 2C19 [16]): 7.9% | Activity (Cytochrome P450 2C8 [17]): 0%

C[C@@H](Oc1nnc(-c2ccncc2)n1C)c1noc(-c2cccc(Cl)c2)n1
logD [1]: 3 | IC50 [2]: 11.6 µM | pKa [3]: 3.4

c1cncc(-c2ccc(-c3nnc(C4CN5CCC4CC5)o3)o2)c1 (stereo unspecified)
logD [1]: < 0 | IC50 [2]: 20.2 µM | pKa [3]: 9.1
